According to ChEMBL document CHEMBL1121504, “Aporphines. 31. Synthesis and antitumor activity of aporphine nitrogen mustards” (1980):

Assays:
Mus musculus [1] = assay: (§1) Antitumor activity against intraperitoneally implanted lymphoid leukemia (LE1210) tumor system at dose 25 mg/kg; format: functional; settings: route intraperitoneal
Summary of the method: (§2)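 Murine-screen tumor implanted intraperitoneally and treated at the listed mg/kg doses under standard NCI protocols. Activity is read out as T/C, the treated-to-control ratio.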

Mus musculus [2] = assay: (§3) Antitumor activity against intraperitoneally implanted lymphoid leukemia (LE1210) tumor system at dose 100 mg/kg; format: functional; settings: route intraperitoneal; summary of the method: as §2
P388 [3] = assay: Antitumor activity against intraperitoneally implanted lymphocytic leukemia (P388) system at dose 16 mg/kg; format: functional, Mus musculus; settings: route intraperitoneal; summary of the method: as §2
Mus musculus [4] = assay: (§4) Antitumor activity against intraperitoneally implanted lymphoid leukemia (LE1210) tumor system at dose 50 mg/kg; format: functional; settings: route intraperitoneal; summary of the method: as §2
[5] = Antitumor activity against intracerebrally implanted ependymoblastoma (EM) tumor system at dose 4 mg/kg; format: functional
Summary of the method: (§5)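 Tumor implanted […] and treated at the listed mg/kg doses under standard NCI protocols. Activity is read out as T/C, the treated-to-control ratio.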

[6] = Antitumor activity against intracerebrally implanted ependymoblastoma (EM) tumor system at dose 8 mg/kg; format: functional; summary of the method: as §5
Mus musculus [7] = assay: Antitumor activity against intraperitoneally implanted lymphoid leukemia (LE1210) tumor system at dose 12.5 mg/kg; format: functional; settings: route intraperitoneal; summary of the method: as §2
P388 [8] = assay: Antitumor activity against intraperitoneally implanted lymphocytic leukemia (P388) system at dose 4 mg/kg; format: functional, Mus musculus; settings: route intraperitoneal; summary of the method: as §2
[9] = Antitumor activity against intracerebrally implanted ependymoblastoma (EM) tumor system at dose 16 mg/kg; format: functional; summary of the method: as §5
P388 [10] = assay: Antitumor activity against intraperitoneally implanted lymphocytic leukemia (P388) system at dose 8 mg/kg; format: functional, Mus musculus; settings: route intraperitoneal; summary of the method: as §2
Mus musculus [11] = assay: Antitumor activity against intraperitoneally implanted lymphoid leukemia (LE1210) tumor system at dose 6.25 mg/kg; format: functional; settings: route intraperitoneal; summary of the method: as §2
P388 [12] = assay: Antitumor activity against intraperitoneally implanted P388 lymphocytic leukemia (P388) system at dose 12.5 mg/kg; format: functional, Mus musculus; settings: route intraperitoneal; summary of the method: as §2
P388 [13] = assay: Antitumor activity against intraperitoneally implanted P388 lymphocytic leukemia (P388) system at dose 3.13 mg/kg; format: functional, Mus musculus; settings: route intraperitoneal; summary of the method: as §2
P388 [14] = assay: Antitumor activity against intraperitoneally implanted P388 lymphocytic leukemia (P388) system at dose 25 mg/kg; format: functional, Mus musculus; settings: route intraperitoneal; summary of the method: as §2
P388 [15] = assay: Antitumor activity against intraperitoneally implanted P388 lymphocytic leukemia (P388) system at dose 6.25 mg/kg; format: functional, Mus musculus; settings: route intraperitoneal; summary of the method: as §2
B16 [16] = assay: Antitumor activity against B16 melanoma tumor system at dose 50 mg/kg; format: functional, Mus musculus
Summary of the method: (§6)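 B16 melanocarcinoma assay run at the listed mg/kg doses under standard NCI protocols. Activity is read out as T/C, the treated-to-control ratio.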

B16 [17] = assay: Antitumor activity against B16 melanoma tumor system at dose 25 mg/kg; format: functional, Mus musculus; summary of the method: as §6
[18] = Antitumor activity against intracerebrally implanted ependymoblastoma (EM) tumor system at dose 12.5 mg/kg; format: functional; summary of the method: as §5
L1210 [19] = assay: as §1; format: functional, Mus musculus; settings: route intraperitoneal; summary of the method: as §2
B16 [20] = assay: Antitumor activity against intracerebrally implanted B16 melanoma tumor system at dose 8 mg/kg; format: functional, Mus musculus; summary of the method: as §5
P388 [21] = assay: Antitumor activity against intraperitoneally implanted lymphocytic leukemia (P388) system at dose 12.5 mg/kg; format: functional, Mus musculus; settings: route intraperitoneal; summary of the method: as §2
L1210 [22] = assay: as §3; format: functional, Mus musculus; settings: route intraperitoneal; summary of the method: as §2
[23] = Antitumor activity against intracerebrally implanted ependymoblastoma (EM) tumor system at dose 50 mg/kg; format: functional; summary of the method: as §5
[24] = Antitumor activity against intracerebrally implanted ependymoblastoma (EM) tumor system at dose 25 mg/kg; format: functional; summary of the method: as §5
L1210 [25] = assay: as §4; format: functional, Mus musculus; settings: route intraperitoneal; summary of the method: as §2
P388 [26] = assay: Antitumor activity against intraperitoneally implanted lymphocytic leukemia (P388) system at dose 25 mg/kg; format: functional, Mus musculus; settings: route intraperitoneal; summary of the method: as §2
P388 [27] = assay: Antitumor activity against intraperitoneally implanted lymphocytic leukemia (P388) system at dose 50 mg/kg; format: functional, Mus musculus; settings: route intraperitoneal; summary of the method: as §2
B16 [28] = assay: Antitumor activity against B16 melanoma tumor system at dose 12.5 mg/kg; format: functional, Mus musculus; summary of the method: as §6
B16 [29] = assay: Antitumor activity against intracerebrally implanted B16 melanoma tumor system at dose 16 mg/kg; format: functional, Mus musculus; summary of the method: as §5
P388 [30] = assay: Antitumor activity against intraperitoneally implanted lymphocytic leukemia (P388) system at dose 6.25 mg/kg; format: functional, Mus musculus; settings: route intraperitoneal; summary of the method: as §2

Compound `COc1cc2c3c(c1)-c1c(ccc(OC)c1OC)CC3N(CCN(CCCl)CCCl)CC2` (stereo not given) has a T/C (Mus musculus [1]) of 101, a T/C (Mus musculus [2]) of 87 and a T/C (P388 [3]) of 113. The T/C (Mus musculus [4]) was 101, the T/C [5] was 108 and the T/C [6] was 104. It also gave a T/C (Mus musculus [7]) of 98, a T/C (P388 [8]) of 106 and a T/C [9] of 108. It also gave a T/C (P388 [10]) of 127 and a T/C (Mus musculus [11]) of 101.
Work on `COc1ccc2c(c1O)-c1cc(O)cc3c1C(C2)N(C(=O)CN(CCCl)CCCl)CC3` (stereo not given) yielded a T/C (P388 [12]) of 158, a T/C (P388 [13]) of 130 and a T/C (P388 [14]) of 114. For the same compound, the T/C (P388 [15]) was 149.
Work on `COc1ccc2c(c1OC(C)=O)-c1cc(O)cc3c1C(C2)N(C(=O)CN(CCCl)CCCl)CC3` (stereo not given) yielded a T/C (B16 [16]) of 170, a T/C (B16 [17]) of 135 and a T/C [18] of 94. The T/C (L1210 [19]) was 136, the T/C (B16 [20]) was 111 and the T/C (P388 [21]) was 174. It also gave a T/C (L1210 [22]) of 88, a T/C [23] of 86 and a T/C [24] of 99. For the same compound, the T/C (L1210 [25]) was 127, the T/C (P388 [26]) was 168 and the T/C (P388 [27]) was 130. The T/C (B16 [28]) was 134, the T/C (B16 [29]) was 102 and the T/C (P388 [30]) was 143.
